XiGFP reactiv – reactivates the inactive X chromosome in mouse fibroblasts. XiGFP mouse fibroblasts, % GFP-positive cells imaging, 3 d; cells co-treated with 5-aza-dC sensitizer; scaled so ellipticine positive control = 100%. activation, % at 7.58 µM. 360,000 tested, 0.055% active. AID 743238;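 active = mean normalized replicate activation at least 10% and every replicate at or above 10%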;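 note: 0% = median of on-plate neutral control wells and 100% = ellipticine 6 µM median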
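System: 68-5-11 XiGFP fibroblast line; Timing: 3 days compound exposure; Compound dosing: one concentration, pinned; Benchmarks: positive control ellipticine, 6 µM final; Buffer or medium: DMEM containing 5-aza-dC.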
Rpn11 inh – blocks the human proteasome subunit Rpn11 | O00487 | human 26S proteasome, Ub4-pepOG fluorescence polarization; 20S core pre-blocked with epoxomicin | inhibition, % at 20 µM | 360,000 tested, 0.59% active | AID 588493;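 active = inhibition at 20 µM, scaled to each plate's controls, above about 33%, limit read from the data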
Target sequence (O00487 whole entry, looked up): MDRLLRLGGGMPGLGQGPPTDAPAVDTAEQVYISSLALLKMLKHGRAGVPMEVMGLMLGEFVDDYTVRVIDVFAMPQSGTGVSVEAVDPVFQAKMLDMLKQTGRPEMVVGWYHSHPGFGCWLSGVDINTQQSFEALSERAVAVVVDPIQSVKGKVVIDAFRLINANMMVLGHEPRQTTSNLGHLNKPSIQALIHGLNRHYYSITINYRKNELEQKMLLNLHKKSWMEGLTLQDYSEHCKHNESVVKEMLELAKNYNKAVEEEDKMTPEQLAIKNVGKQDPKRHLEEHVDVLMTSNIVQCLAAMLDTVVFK
aDG glyco act – alpha-DG glycosylation activation | Pro5-aDG cells, alpha-DG glycosylation AlphaScreen (IIH6); 0% Pro5, 100% B10-LARGE cell signal | activation, % at 10 µM | 360,000 tested, 0.22% active | AID 624168;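 active = activation of at least 8% versus controls, or a plate z-score of at least 8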;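 note: Pro5 are CHO cells carrying HIG-tagged alpha-DG that lacks glycosylation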
CSN inh – inhibitors of human CSN-mediated cullin deneddylation. Q92905. Purified CSN, SCF-Nedd8-OG deneddylation, fluorescence polarization. inhibition, % at 12.5 µM. 360,000 tested, 0.38% active;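 active = pattern-corrected inhibition above about 35%, with an unprinted fluorescence ratio check between 0.5 and 1.5, limit read from the data, passing the limit was not always enough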;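 note: 0% = enzyme with substrate and 100% = substrate without enzyme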
Target sequence (Q92905 whole entry, looked up, one chain of several): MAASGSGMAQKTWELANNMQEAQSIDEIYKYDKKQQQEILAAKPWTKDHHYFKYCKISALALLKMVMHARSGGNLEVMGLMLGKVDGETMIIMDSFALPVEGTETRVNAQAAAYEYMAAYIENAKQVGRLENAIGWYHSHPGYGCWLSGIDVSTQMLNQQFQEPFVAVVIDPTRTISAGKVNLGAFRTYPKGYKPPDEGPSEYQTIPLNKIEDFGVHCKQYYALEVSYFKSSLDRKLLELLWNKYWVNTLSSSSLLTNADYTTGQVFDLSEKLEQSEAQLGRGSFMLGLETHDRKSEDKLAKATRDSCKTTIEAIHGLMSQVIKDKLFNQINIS
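assay system = purified human Csn5 enzyme expressed in HEK293T cells | amount = 0.24 nM enzyme | buffer or medium = Tris/NaCl/DTT buffer, pH 7.5 | reagent = 10 nM SCFSkp2-Nedd8OG | compound = one concentration, 12.5 µM, 0.25% DMSO | times = 90 min reaction at room temperature | signal = FP | read-out basis = % inhibition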
HNF4A DNA FP – change in binding of human HNF4 alpha to DNA | P41235 | HNF4a-FITC DNA binding, fluorescence polarization, 1 h | activity change, % at 10 µM | 360,000 tested, 0.3% active | AID 1224865; in the data active = activity change above about 30%, passing the limit was not always enough
TPT1 inh – inhibitors of Candida albicans tRNA 2'-phosphotransferase TPT1; recombinant caTPT1, FP RNA substrate dephosphorylation; inhibition, % at 5 µM; 300,000 tested, 0.81% active; AID 1962;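 active = inhibition above the mean of all tested compounds plus 3 SD, set per screening campaign, cut at about 24% in these data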;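 note: plate controls were DMSO alone for no effect and ferristatin control at 100 nM for full effect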
* = called active by the depositor; ? = inconclusive; . = no result shown; ! = not confirmed by another sample. This is a sample that favours compounds with a hit; in the whole collection about 1.3% have one here.

SMILES	XiGFP reactiv	Rpn11 inh	aDG glyco act	CSN inh	HNF4A DNA FP	TPT1 inh
Cc1cccc([C@@H]2C[C@H]3CN(Cc4cccc(Cl)c4)C(=O)[C@]34CCCN24)n1	0	6	0	0	3	1
CCS(=O)(=O)c1ccc(OC)c(N=Nc2ccc(O)c3ncccc23)c1	0	29	0	-4	-1	-5
CCCNC(=O)N1CC2(C1)[C@H](c1ccccc1)[C@H](CO)N2Cc1ccccn1	0	.	.	.	.	.
COc1ccc([N+](=O)[O-])cc1NC(=O)Cc1noc2ccccc12	0	9	0	3	0	1
C/C=C/c1cnc2c(c1)C(=O)N([C@@H](C)CO)C[C@H](C)[C@@H](CN(C)C(=O)Cc1ccccc1)O2	0	.	.	.	.	.
CC(=O)Nc1ccc2c(c1)C(=O)N(C)[C@H]1CC[C@H](CC(=O)Nc3c(F)cccc3F)O[C@@H]1CO2	0	.	.	.	.	.
CC(=O)NC(c1cccs1)c1cc([N+](=O)[O-])c2cccnc2c1O (stereo unspecified)	0	40*	2	-1	0	4
Cc1ccc(S(=O)(=O)CC(=O)Nc2ccc(Cl)cn2)cc1	0	14	0	4	34*	-1
C[C@@H]1CN([C@@H](C)CO)C(=O)c2cc(NC(=O)Cc3ccccc3)ccc2O[C@@H](C)CCCCO[C@@H]1CN(C)S(=O)(=O)c1cccs1	0	.	.	.	.	.
CN(C)c1ccc(C=C2SC(=S)N(Cc3ccco3)C2=O)cc1	0	.	0	-72	128	.
C[C@@H]1COCn2nncc2CCCC(=O)N1	0	.	.	.	.	.
Cc1ccc(S(=O)(=O)NC(=O)Nc2ccc(Cl)cn2)cc1	.	-5	0	-1	0	-6
CN(C)C(=O)c1ccc(-c2ccc(C3[C@@H]4CN(C(=O)Cc5ccccc5)C[C@H]3N4)cc2)cc1 (stereo partly specified)	0	.	.	.	.	.
O=C1NC(=O)/C(=C\c2ccc(OCc3cnc(Cl)s3)cc2)S1	0	23	1	37*	-6	0
Cc1ccc(-c2nc(CS(=O)CC(=O)NCCCN3CC(C)CC(C)C3)c(C)o2)cc1 (stereo unspecified)	22*	6	0	-4	-3	-4
CC(=O)Nc1ccc(S(=O)(=O)c2ccc(C)cc2)cc1	0	0	0	5	34*	-1
CCOc1ccc(Nc2nc(N)c3ccccc3n2)cc1	0	1	0	4	60*	.
CCOc1ccc(NC(=O)CN(C)C(=O)c2cc(-c3ccco3)nc3ccccc23)cc1OCC	0	6	0	-2	0	.
CNC(=O)C[C@@H]1CC[C@H]2[C@@H](COC[C@H](O)CN2Cc2ccc(C(F)(F)F)cc2)O1	0	.	.	.	.	.
Cc1c2c(cc3c1[nH]c1ccccc13)C=NCC2	?	.	3	65*	64*	.
CC(C)OC(=O)c1cc(C(=O)c2cc(F)ccc2O)coc1=N	.	-2	0	3	5	0
CO[C@H]1CN(C)C(=O)c2ccc(NC(=O)c3cccc(F)c3)cc2OC[C@@H](C)N(CC2CC2)C[C@H]1C	0	.	.	.	.	.
C/C(=N\Nc1ncnc2sc(C)c(C)c12)c1ccccn1	85*	30	0	9	1	-6
O=C(Nc1cccc(S(=O)(=O)NC2=NCCCCC2)c1)c1cc(-c2ccco2)nc2ccccc12	0	41*	0	51	-33	2
COc1ccc(OC)c(S(=O)(=O)Nc2ccc(O)c3ccccc23)c1	.	2	3.2*	5	-3	2
SMILES	XiGFP reactiv	Rpn11 inh	aDG glyco act	CSN inh	HNF4A DNA FP	TPT1 inh
CC(=O)N1[C@@H]2c3ccc(-c4ccc(F)cc4)c(=O)n3C[C@H]1[C@H](CO)[C@H]2C(=O)N(C)C	1	.	.	.	.	.
CCOc1ccc(-c2c(C#N)c(N)nc3sc(C(=O)c4ccccc4)c(N)c23)cc1	0	6	0	18	40*	2
O=C(Nc1ccc(-c2ccc3nncn3n2)cc1)c1ccc(Br)o1	0	14	0	64*	-6	4
COC(=O)c1c(/N=C/NOCc2ccc(Cl)cc2)sc2c1CCN(c1ncc(C(F)(F)F)cc1Cl)C2	.	-3	0	37*	2	-1
COc1cc(-c2cc(O)c(-c3ccc4ccccc4n3)c(=O)[nH]2)cc(OC)c1OC	0	.	0	58*	135	.
COc1cc(C=c2c3ccccc3n3c2cc(-c2ccccc2)[n+]3C)cc(OC)c1OC	0	13	1	6	17	.
CCCN1C[C@@H](C)[C@H](OC)CN(C)C(=O)c2cc(NS(=O)(=O)CC)ccc2OC[C@@H]1C	0	.	.	.	.	.
Nc1ccc2c(S(=O)(=O)O)cccc2c1S(=O)(=O)O	2	-1	0	-2	3	.
COc1ccc(S(=O)(=O)N(C)C[C@H]2Oc3c(NC(=O)c4ccc(-c5nccs5)cc4)cccc3C(=O)N([C@@H](C)CO)C[C@H]2C)cc1	-1	.	.	.	.	.
Cc1cccc(NC(=S)N/N=C2\CC(C)(C)Oc3ccc(O)cc32)c1	0	3	0	-5	36*	0
Cc1noc(C)c1NC(=O)N(C)C[C@H]1OCCCC[C@H](C)Oc2ccc(N(C)C)cc2C(=O)N([C@H](C)CO)C[C@@H]1C	0	.	.	.	.	.
CN(C)c1ccc(/C=C2/NC(=O)NC2=O)cc1	0	20	1	7	9	12
CC(C)N1C(=O)S/C(=C/c2ccc3c(c2)n(C)c(=O)n3C)C1=O	.	10	1	2	4	-5
Cc1noc(/C=C/c2ccco2)c1S(=O)(=O)N1CCC(C(=O)N(C)Cc2ccccc2)CC1	.	25	0	5	-2	11
COc1ccc(Cl)cc1NC(=S)NCCO	0	-4	0	-10	57*	-3
CCCN(C)C[C@@H]1Oc2cc(C#Cc3cccc(OC)c3)ccc2S(=O)(=O)N([C@@H](C)CO)C[C@@H]1C	-1	.	.	.	.	.
O=C(O)c1cc(-c2ccc(/C=c3\sc4nc5ccc(Br)cc5n4c3=O)o2)ccc1Cl	.	.	.	.	.	71*
NC(=O)c1sc2nc3c(c(-c4ccco4)c2c1N)CCC3	.	-11	0	20	-7	0
COc1cc2c3nnc(-c4ccc(F)cc4)c-3cn(Cc3cccc(F)c3)c2cc1OC	.	.	0	112	115*	5
CN1CCN(C(=O)C[C@H]2CC[C@@H]3[C@H](COC[C@@H](O)CN3CC3CC3)O2)CC1	0	.	.	.	.	.
NS(=O)(=O)c1ccc(CCNC(=O)COc2ccc3c4c(c(=O)oc3c2)CCC4)cc1	0	-5	0	2	3	1
CC(C)NC(=O)N[C@H]1CC[C@H](CCNC(=O)C2CC2)O[C@@H]1CO	0	.	.	.	.	.
